ChEMBL document CHEMBL1143371, “2-Aminoimidazoles inhibitors of TGF-beta receptor 1” (Bioorg Med Chem Lett, 2009)

Assays:
TGF-beta receptor type-1 [1] = biological target: T1, TGF-beta receptor type-1 (Homo sapiens, UniProt P36897); assay: Binding affinity to human TGFBR1
T1 sequence (P36897 whole entry): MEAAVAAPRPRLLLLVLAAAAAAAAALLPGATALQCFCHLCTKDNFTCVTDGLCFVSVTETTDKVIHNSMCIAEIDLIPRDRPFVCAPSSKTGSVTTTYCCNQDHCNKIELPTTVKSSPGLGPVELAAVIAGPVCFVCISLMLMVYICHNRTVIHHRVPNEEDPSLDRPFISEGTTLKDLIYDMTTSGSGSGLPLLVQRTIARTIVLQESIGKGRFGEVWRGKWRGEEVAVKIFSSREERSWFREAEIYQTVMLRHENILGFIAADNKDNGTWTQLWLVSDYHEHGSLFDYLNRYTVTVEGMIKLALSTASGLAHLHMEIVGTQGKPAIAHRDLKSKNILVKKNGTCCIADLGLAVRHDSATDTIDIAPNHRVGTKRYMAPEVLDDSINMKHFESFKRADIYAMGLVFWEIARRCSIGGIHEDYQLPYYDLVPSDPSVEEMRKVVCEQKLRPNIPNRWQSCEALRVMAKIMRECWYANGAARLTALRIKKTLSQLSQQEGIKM

TGF-beta receptor type-1 [2] = biological target: T1, TGF-beta receptor type-1; assay: Inhibition of TGFBR1 transfected in human HepG2 cells after 24 hrs by plasminogen activator inhibitor-luciferase reporter gene assay; format: cell-based
[3] = biological target: Mitogen-activated protein kinase 14 (Homo sapiens, UniProt Q16539); assay: Inhibition of p38alpha
[4] = Half life in iv dosed Sprague-Dawley rat; format: ADME, organism-based; conditions: in vivo
Procedure, shortened: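 Half-life was measured in fasted male Sprague–Dawley rats and is the mean of 4 iv experiments. Depending on the compound, the vehicle was 20% captisol or NMP/H₂O (1/1).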

[5] = Bioavailability in iv and po dosed Sprague-Dawley rat; format: ADME, organism-based; conditions: in vivo
Procedure, shortened: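 Fasted male Sprague–Dawley rats were dosed iv and po. […] Depending on the compound, the vehicle was 20% captisol or NMP/H₂O (1/1).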

Chain of Mitogen-activated protein kinase 14 (Q16539 whole entry): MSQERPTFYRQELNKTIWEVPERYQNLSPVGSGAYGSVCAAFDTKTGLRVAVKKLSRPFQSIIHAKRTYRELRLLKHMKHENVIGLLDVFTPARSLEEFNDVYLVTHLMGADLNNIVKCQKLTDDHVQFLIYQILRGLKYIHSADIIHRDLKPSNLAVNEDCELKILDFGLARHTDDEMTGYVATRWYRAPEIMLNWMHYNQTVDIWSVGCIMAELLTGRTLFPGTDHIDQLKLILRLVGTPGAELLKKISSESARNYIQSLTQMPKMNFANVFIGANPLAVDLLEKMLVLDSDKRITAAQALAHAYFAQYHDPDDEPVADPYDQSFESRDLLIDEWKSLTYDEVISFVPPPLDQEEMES

| Ki (TGF-beta receptor type-1 [1]) [nM] | EC50 (TGF-beta receptor type-1 [2]) [nM] | EC50 [3] [nM] | SMILES | half-life [4] [h] | bioavailability [5] [%] | IC50 (TGF-beta receptor type-1 [2]) [nM] | IC50 [3] [nM] |
| --- | --- | --- | --- | --- | --- | --- | --- |
| 19 | 148 | 14800 | COCCC(=O)Nc1nc(-c2ccc(F)c(C)n2)c(-c2ccc3nccnc3c2)[nH]1 | 13.2 | 41 | – | – |
| 16.4 | 344 | 10900 | Cc1nc(-c2nc(N3CCN(C)CC3)[nH]c2-c2ccc3ncnn3c2)ccc1F | – | – | – | – |
| 0.33 | 80 | 22000 | Cc1cccc(-c2nc(N)sc2-c2ccc3nccnc3c2)n1 | 7.4 | 87 | – | – |
| > 28000 | – | – | Cc1nc(-c2nc(NC(=O)C(C)C)[nH]c2-c2ccc3nccnc3c2)ccc1F | – | – | – | – |
| 7.2 | 61 | 15000 | COCC(=O)Nc1nc(-c2ccc(F)c(C)n2)c(-c2ccc3nccnc3c2)[nH]1 | – | – | – | – |
| 15 | 513 | 46300 | Cc1nc(-c2nc(N3CCOCC3)[nH]c2-c2ccc3ncnn3c2)ccc1F | 0.4 | 25 | – | – |
| 8.8 | 156 | 13500 | CCC(=O)Nc1nc(-c2ccc(F)c(C)n2)c(-c2ccc3nccnc3c2)[nH]1 | – | – | – | – |

Further lines, the compound ahead of its results:

| SMILES | Ki (TGF-beta receptor type-1 [1]) [nM] | EC50 (TGF-beta receptor type-1 [2]) [nM] | EC50 [3] [nM] | half-life [4] [h] | bioavailability [5] [%] | IC50 (TGF-beta receptor type-1 [2]) [nM] | IC50 [3] [nM] |
| --- | --- | --- | --- | --- | --- | --- | --- |
| Cc1nc(-c2nc(N3CCCCC3)[nH]c2-c2ccc3ncnn3c2)ccc1F | 53.2 | – | – | – | – | – | – |
| CC(=O)N1CCN(c2nc(-c3ccc(F)c(C)n3)c(-c3ccc4ncnn4c3)[nH]2)CC1 | 15.2 | 1220 | 14200 | – | – | – | – |
| Cc1nc(-c2nc(N3CCN(S(C)(=O)=O)CC3)[nH]c2-c2ccc3ncnn3c2)ccc1F | 3 | 414 | 41200 | – | – | – | – |
| CC(=O)Nc1nc(-c2cccc(C)n2)c(-c2ccc3ncnn3c2)[nH]1 | 2.95 | 165 | 57800 | 7.1 | 100 | – | – |
| CC(=O)Nc1nc(-c2ccc(F)c(C)n2)c(-c2ccc3nccnc3c2)[nH]1 | – | 180 | 14800 | 7.8 | 66 | – | – |
| CC(=O)Nc1nc(-c2ccc(F)c(C)n2)c(-c2ccc3ncnn3c2)[nH]1 | 2.07 | 111 | 28100 | – | – | – | – |
| Cc1nc(-c2nc(N)[nH]c2-c2ccc3nccnc3c2)ccc1F | 0.7 | – | – | 0.6 | 28 | 33.5 | 12500 |
